Assay [1] has as its system Plasmodium falciparum. As to the kind of experiment: Inhibition of oocyst production after 7 days in Anopheles stephensi SxK Nij fed human serum infected with Plasmodium falciparum NF54 stage V gametocyte at 100 uM for 1 hr. The format is functional. A digest of the protocol: (§1)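 Isolate NF54 stage V gametocytes treated for stated times with 100 µM inhibitor or DMSO, pelleted onto packed erythrocytes in normal human serum with active complement, membrane-fed (39°C) to Anopheles stephensi SxK Nij for 10 min; mosquitoes kept 7 days at 26°C. Midguts mercurochrome-stained, oocysts counted, 16 to 20 mosquitoes per feeding; geometric mean oocysts per midgut versus control; Kruskal-Wallis.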

Assay [2] has as its system Plasmodium falciparum. As to the kind of experiment: Inhibition of gametogenesis after 1 hrs in Plasmodium falciparum 3D7 at 100 uM in emergence medium. The format is functional, organism-based.
For assay [3], the system named is Plasmodium falciparum. As to the kind of experiment: Inhibition at day 7 of Plasmodium falciparum 3D7 oocyst production in human serum at 100 uM for 1 hrs prior to feeding Anopheles stephensi SxK Nij. The settings on record: 3D7, Serum. The format is functional. Summed up: (§2)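 Strain 3D7 stage V gametocyte cultures treated 1 h with inhibitor or DMSO, 0.3 ml pelleted onto 150 µl packed erythrocytes, supernatant replaced by 120 µl normal human serum with active complement; membrane feeder at 39°C, mosquitoes gorge 10 min, kept 7 days at 26°C, >80% humidity. Midguts mercurochrome-stained, oocysts counted; geometric mean per midgut versus DMSO control gives percent reduction; Kruskal-Wallis.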

In assay [4] the test system is Plasmodium falciparum. As to the kind of experiment: Inhibition of oocyst production after 7 days in Anopheles stephensi SxK Nij fed human serum infected with Plasmodium falciparum NF54 stage V gametocyte at 100 uM for 30 min. The class given is functional. A digest of the protocol:
as §1

In assay [5] the test system is Plasmodium falciparum. As to the kind of experiment: Gametocyte morphology as exflagellation after 15-30 min in Plasmodium falciparum 3D7 at 100 uM for 1hr in emergence medium. The format is functional, organism-based.
The subject of assay [6] is Plasmodium falciparum. As to the kind of experiment: Inhibition of oocyst production after 7 days in Anopheles stephensi SxK Nij fed human serum infected with Plasmodium falciparum NF54 stage V gametocyte at 100 uM for 15 min. The class given is functional. A digest of the protocol: as §1
Assay [7] deals with Plasmodium falciparum. As to the kind of experiment: Inhibition of oocyst production after 7 days in Anopheles stephensi SxK Nij fed human serum infected with Plasmodium falciparum 3D7 stage V gametocyte at 10 uM for 1 hr. The class given is functional, organism-based. Summed up: as §2
Assay [8] relates to Plasmodium falciparum. As to the kind of experiment: Inhibition of Pfs230 processing after 1 hrs in Plasmodium falciparum 3D7 at 10 uM in emergence medium. The format is functional, organism-based. Summed up: (§3)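 Mature stage V 3D7 gametocytes preincubated 1 h at 37°C in complete RPMI 1640 with inhibitor or DMSO (saponin 0.001% present or absent during this incubation). Cells then pelleted and resuspended in an equal volume of emergence medium (10 µM xanthurenic acid, glucose, NaCl, 8 mM Tris-Cl pH 8.2) at RT. Medium harvested after 1 h and clarified by centrifugation. Readout: immunoblot with Pfs230 region A (aa 304–378) antibodies, scoring 47-kDa and 35-kDa fragments.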

Assay [9] relates to Plasmodium falciparum. As to the kind of experiment: Inhibition of gametogenesis after 1 hrs in Plasmodium falciparum 3D7 at 10 uM in emergence medium. The format is functional, organism-based. Summed up: (§4)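 Mature 3D7 gametocytes incubated 1 h with inhibitor or an equal volume of DMSO, then pelleted. Gametogenesis triggered by adding an equal volume of emergence medium (xanthurenic acid, pH 8.2, RT). Scored on Giemsa-stained thin smears before and 15 min after the stimulus (emergence), and by bright-field observation of exflagellation centers 15–30 min after the stimulus.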

In assay [10] the test system is Plasmodium falciparum. As to the kind of experiment: Inhibition of Pfs230 processing after 1 hrs in Plasmodium falciparum 3D7 at 10 uM in emergence medium with 0.001% saponin. The format is functional, organism-based. Summed up: as §3
The subject of assay [11] is Plasmodium falciparum. As to the kind of experiment: Inhibition of Pfs230 processing after 1 hrs in Plasmodium falciparum 3D7 at 100 uM in emergence medium. The format is functional, organism-based. Summed up:
as §3

Assay [12] relates to Plasmodium falciparum. As to the kind of experiment: Inhibition of exflagellation after 1 hrs in Plasmodium falciparum 3D7 at 10 uM in emergence medium. The class given is functional, organism-based. A digest of the protocol: as §4

Activity calls are given as the source filed them. No cut-off for these calls is given here.

One may read the inhibition as the percentage by which the read-out fell short of the control. A higher inhibition goes with strong suppression.

As to `CCOC(=O)[C@H]1O[C@@H]1C(=O)N[C@@H](CC(C)C)C(=O)NCCC(C)C` [ALOXISTATIN], the inhibition at 100 µM in [1] is 100%; in [3] it was 81%; in [4] it was 98%; in assay [6], 79%. Also, the outcome in assay [2], in [5] and in assay [7] was inactive.

Consider `CC(C)C[C@H](NC(=O)C(CCc1ccccc1)NC(=O)CF)C(=O)NC(=O)N1CCOCC1` (some centres not stated), for which the result in [8], in [9], in assay [11] and in assay [12] was inactive. The result in [10] was Active.
